Where “and” joins values, the source holds several entries; their conditions need not be identical. Equal values may be shown once.
Tests used:
[1] = tested on: P388; test: In vivo for antitumor effect on P388 Leukemia of the CDF1 mouse at dose 20 uM/kg administered intraperitoneally; type: functional, organism-based
In short: (§1)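 P388 leukemia was passaged in female DBA/2 mice. Female CDF1 mice (18–22 g) received 1×10^6 cells ip in PBS on day 0. Groups of six (ten for solvent control) were dosed ip with aqueous solutions on days 1, 5 and 9. Median survival time = X + Y/2, with X and Y the first days reaching N/2 and N/2 + 1 deaths. %T/C = treated/control median survival ×100.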

[2] = molecular target: T1, Estrogen receptor (Mus musculus) (UniProt O08537+P19785); test: Administered subcutaneously on three consecutive days at a dose of 1000 uM /Kg.; type: functional
In short: (§2)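 Immature female NMRI mice, 19 days old, in groups of six. Compounds were dissolved in water and given as 0.1 mL sc on days 1, 2 and 3; controls got vehicle and standards got estrone 0.4 μg. Animals were killed 24 h after the last dose. Uteri were fixed in Bouin solution, dried at 100 °C for 18 h and weighed. E = [uterine dry weight (mg)/body weight (g)]100, and estrogenic effect = (E_T − E_V)/(E_S − E_V)100.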

[3] = molecular target: T1, Estrogen receptor (Mus musculus); test: (§3) Administered subcutaneously on three consecutive days at a dose of 10 uM /Kg.; type: functional; in short: as §2
[4] = tested on: Mus musculus; test: Ratio of median survival time of tested group to that of control group of animals was reported at a concentration of 10 uM/Kg; type: functional, organism-based; in short: as §1
[5] = molecular target: T1, Estrogen receptor (Mus musculus); test: as §3; type: functional; in short: as §2; remark: listed apart in the source
[6] = tested on: P388; test: In vivo for antitumor effect on P388 Leukemia of the CDF1 and median survival time of the animals in days was reported at a concentration of 20 uM/Kg; type: functional, organism-based; settings: Mus musculus; in short: as §1
[7] = tested on: Mus musculus; test: Ratio of median survival time of tested group to that of control group of animals was reported at a concentration of 20 uM/Kg; type: functional, organism-based; in short: as §1
[8] = tested on: P388; test: In vivo for antitumor effect on P388 Leukemia of the CDF1 mouse at dose 40 uM/kg administered intraperitoneally; type: functional, organism-based; in short: as §1
[9] = tested on: P388; test: In vivo for antitumor effect on P388 Leukemia of the CDF1 and median survival time of the animals in days was reported at a concentration of 10 uM/Kg; type: functional, organism-based; settings: Mus musculus; in short: as §1
[10] = tested on: Mus musculus; test: Ratio of median survival time of tested group to that of control group of animals was reported at a concentration of 40 uM/Kg; type: functional, organism-based; in short: as §1
[11] = molecular target: T1, Estrogen receptor (Mus musculus); test: (§4) Administered subcutaneously on three consecutive days at a dose of 100 uM /Kg.; type: functional; in short: as §2
[12] = tested on: P388; test: In vivo for antitumor effect on P388 Leukemia of the CDF1 and median survival time of the animals in days was reported at a concentration of 40 uM/Kg; type: functional, organism-based; settings: Mus musculus; in short: as §1
[13] = tested on: P388; test: In vivo for antitumor effect on P388 Leukemia of the CDF1, and median survival time of the animals in days was reported at a concentration of 40 uM/Kg; type: functional, organism-based; settings: Mus musculus; in short: as §1
[14] = molecular target: T1, Estrogen receptor (Mus musculus); test: Administered subcutaneously on three consecutive days at a dose of 1000 uM /Kg; type: functional; in short: as §2
[15] = tested on: P388; test: In vivo antitumor effect on P388 Leukemia in CDF1 mice, median survival time in days at 10 uM/kg; type: functional, organism-based; settings: Mus musculus; in short: as §1
[16] = molecular target: T1, Estrogen receptor (Mus musculus); test: as §4; type: functional; in short: as §2; remark: listed apart in the source
[17] = tested on: P388; test: In vivo for antitumor effect on P388 Leukemia of the CDF1 mouse at dose 10 uM/kg administered intraperitoneally; type: functional, organism-based; in short: as §1
[18] = molecular target: T1, Estrogen receptor (Mus musculus); test: Estrogenic effect on subcutaneous 10 uM/kg dose for 3 days; type: functional; in short: as §2
[19] = molecular target: T1, Estrogen receptor (Mus musculus); test: Estrogenic effect on subcutaneous 100 uM/kg dose for 3 days; type: functional; in short: as §2
[20] = tested on: P388; test: In vivo antitumor effect on P388 Leukemia in CDF1 mice, median survival time in days at 20 umol/kg; type: functional, organism-based; settings: Mus musculus; in short: as §1
[21] = molecular target: T1, Estrogen receptor (Mus musculus); test: Estrogenic effect on subcutaneous 1000 umol/kg dose for 3 days; type: functional; in short: as §2
[22] = tested on: P388; test: In vivo antitumor effect on P388 Leukemia in CDF1 mice, median survival time in days at 5 umol/kg; type: functional, organism-based; settings: Mus musculus; in short: as §1
[23] = tested on: P388; test: In vivo antitumor effect on P388 Leukemia in CDF1 mice at 5 umol/kg intraperitoneal dose; type: functional, organism-based; settings: Mus musculus; in short: as §1
[24] = tested on: Mus musculus; test: Ratio of median survival time of tested group to control group at 5 umol/kg; type: functional, organism-based; in short: as §1

**Q.** What does the source list for “Aqua [threo-1-(-2-fluoro-4-hydroxyhenyl)-2-(2,6-dichloro-4-hydroxyphenyl) ethylenediamine](sulfato) platinum (II)”?
**A.** T-C [1]: -2.2 g and -1.2 g; Estrogenic effect [2]: 20 and 52; Estrogenic effect [3]: 1% and 0%; T/C [4]: 155% and 133%; Estrogenic effect [5]: 9 and 11; MST [6]: 15 and 14; T/C [7]: 166% and 155%; T-C [8]: -3.8 g and -2.4 g; MST [9]: 14 and 12; T/C [10]: 172% and 155%; Estrogenic effect [11]: 11 and 13; MST [12]: 15.5 and 14

**Q.** With “Aqua[erythro-1-(-3-hydroxyhenyl)-2-(2,6-dichloro-4-hydroxyphenyl) ethylenediamine](sulfato) platinum (II)(erythro-4-Ptso4)” as the substance, how does the T-C [1] read?
**A.** -1.7 g and -1.9 g

**Q.** And the Estrogenic effect [2]?
**A.** 19 and 32

**Q.** And the MST [13]?
**A.** 8

**Q.** And the Estrogenic effect [14]?
**A.** 0%

**Q.** And the Estrogenic effect [3]?
**A.** 0%

**Q.** What about the T/C [4] of the same substance?
**A.** 156% and 163%

**Q.** What about the MST [15] of the same substance?
**A.** 13

**Q.** What about the Estrogenic effect [16] of the same substance?
**A.** 0%

**Q.** And the MST [6]?
**A.** 14.5 and 13.5

**Q.** What about the T/C [7] of the same substance?
**A.** 161% and 169%

**Q.** And the T-C [8]?
**A.** -4.6 g and -2.6 g

**Q.** And the MST [9]?
**A.** 14

**Q.** What about the MST [12] of the same substance?
**A.** 15.5

**Q.** What about the T-C [17] of the same substance?
**A.** -0.9 g and -1.5 g

**Q.** For “Aqua[threo-1-(-2-chloro-4-hydroxyhenyl)-2-(2,6-dichloro-4-hydroxyphenyl) ethylenediamine](sulfato) platinum (II)(threo-9-Ptso4)”, which T-C [1] is on record?
**A.** -1.8 g and -1.2 g

**Q.** What about the Estrogenic effect [18] of the same substance?
**A.** 10%

**Q.** And the Estrogenic effect [19]?
**A.** 14%

**Q.** And the Estrogenic effect [2]?
**A.** 86 and 91

**Q.** What about the MST [13] of the same substance?
**A.** 14.5

**Q.** And the Estrogenic effect [14]?
**A.** 117%

**Q.** And the Estrogenic effect [3]?
**A.** 39%

**Q.** And the MST [15]?
**A.** 14

**Q.** And the Estrogenic effect [5]?
**A.** 9 and 11

**Q.** And the MST [20]?
**A.** 14

**Q.** And the Estrogenic effect [16]?
**A.** 141%

**Q.** And the Estrogenic effect [21]?
**A.** 35%

**Q.** What about the MST [6] of the same substance?
**A.** 13

**Q.** And the T/C [7]?
**A.** 155% and 144%

**Q.** What about the T-C [8] of the same substance?
**A.** -2.9 g and -1.9 g

**Q.** And the MST [9]?
**A.** 11.5

**Q.** And the T/C [10]?
**A.** 161% and 155%

**Q.** What about the Estrogenic effect [11] of the same substance?
**A.** 21 and 22

**Q.** And the MST [12]?
**A.** 14

**Q.** What about the T-C [17] of the same substance?
**A.** -1.8 g and -2.4 g

**Q.** CISPLATIN was tested. Which MST [22] did it give?
**A.** 19

**Q.** What about the T-C [23] of the same substance?
**A.** -3.8 g

**Q.** What about the T/C [24] of the same substance?
**A.** 238%
